Experimental data: ChEMBL document CHEMBL1154086, “Novel Biginelli dihydropyrimidines with potential anticancer activity: a parallel synthesis and CoMSIA study” (Eur J Med Chem, 2009)
Calls of active or inactive are those of the source. The calls are words filed in the database; no cut-off is given here.

Experiments:
Type in all cases: functional
[1] = tested on: Radical scavenging activity; test: Antioxidant activity assessed as DPPH radical scavenging activity at 100 ug after 30 mins by ELISA
In short: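 Ethanolic DPPH (200 µl) mixed with 10 µl compound solution (100 µg) in 96-well plate, 37 °C for 30 min; decrease in absorbance read at 490 nm on ELISA reader. Ascorbic acid (10 µg) standard.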

MCF7 = test: Anticancer activity against human MCF7 cells assessed as cell viability at 10 ug after 3 hrs by trypan blue dye exclusion assay
In short: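 MCF-7 cells grown in peritoneal cavity of albino mice (25–30 g) after i.p. injection of 1 × 10^6 cells/ml; aspirated day 15, washed three times in HBSS, adjusted to 1 × 10^6 cells/ml. 0.1 ml cells plus 0.1 ml compound (10 µg), 37 °C, 5% CO2, 3 h. Trypan blue (0.4%, 1:1) exclusion, haemocytometer count; % cytotoxicity versus untreated control, triplicate.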

[2] = tested on: Radical scavenging activity; test: Antioxidant activity assessed as DPPH radical scavenging activity after 30 mins by ELISA
In short: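 DPPH discolouration in 96-well plate: 200 µl ethanolic DPPH plus 10 µl compound solution; 37 °C, 30 min; absorbance at 490 nm on ELISA reader. IC50 (concentration inhibiting 50% of free radicals) from serial dilutions below 100 µg. Ascorbic acid (10 µg) standard.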

| SMILES | Activity [1] | Activity (MCF7) [%] | IC50 [2] [µg] |
| --- | --- | --- | --- |
| CNC(=O)C1=C(C)NC(=S)NC1c1ccc(OC)cc1 (centres undefined) | inactive | 48 | – |
| CNC(=O)C1=C(C)NC(=O)NC1c1ccc(O)c(OC)c1 (centres undefined) | inactive | 49 | – |
| COc1cc(C2NC(=O)NC(C)=C2C(=O)Nc2ccccc2Cl)ccc1O (centres undefined) | inactive | 52 | – |
| CNC(=O)C1=C(C)NC(=O)NC1c1ccccc1 (centres undefined) | inactive | 27 | – |
| CC1=C(C(=O)Nc2ccccc2Cl)C(c2ccco2)NC(=S)N1 (centres undefined) | inactive | 76 | – |
| CC1=C(C(=O)Nc2ccccc2Cl)C(c2ccncc2)NC(=S)N1 (centres undefined) | inactive | 72 | – |
| CNC(=O)C1=C(C)NC(=O)NC1c1cccc([N+](=O)[O-])c1 (centres undefined) | – | 23 | 63 |
| COc1cc(C2NC(=S)NC(C)=C2C(=O)Nc2ccccc2Cl)ccc1O (centres undefined) | inactive | 45 | – |
| CNC(=O)C1=C(C)NC(=S)NC1c1cccc([N+](=O)[O-])c1 (centres undefined) | – | 39 | 58 |
| COc1ccc(C2NC(=S)NC(C)=C2C(=O)Nc2ccccc2Cl)cc1 (centres undefined) | inactive | 47 | – |
| CNC(=O)C1=C(C)NC(=O)NC1c1ccncc1 (centres undefined) | inactive | 64 | – |
| CNC(=O)C1=C(C)NC(=O)NC1c1ccc(OC)cc1 (centres undefined) | inactive | 41 | – |
| CC1=C(C(=O)Nc2ccccc2Cl)C(C(=O)/C=C/c2ccccc2)NC(=O)N1 (centres undefined) | inactive | 79 | – |
| CC1=C(C(=O)Nc2ccccc2Cl)C(c2cccc([N+](=O)[O-])c2)NC(=O)N1 (centres undefined) | inactive | 29 | – |
| CNC(=O)C1=C(C)NC(=S)NC1c1ccccc1 (centres undefined) | inactive | 35 | – |
| COc1ccc(C2NC(=O)NC(C)=C2C(=O)Nc2ccccc2Cl)cc1 (centres undefined) | inactive | 51 | – |

| SMILES | Activity [1] | Activity (MCF7) [%] | IC50 [2] [µg] |
| --- | --- | --- | --- |
| CC1=C(C(=O)Nc2ccccc2Cl)C(c2ccccc2)NC(=N)N1C#N (centres undefined) | inactive | 35 | – |
| CC1=C(C(=O)Nc2ccccc2Cl)C(c2ccccc2O)NC(=O)N1 (centres undefined) | inactive | 58 | – |
| CC1=C(C(=O)Nc2ccccc2Cl)C(c2ccncc2)NC(=O)N1 (centres undefined) | inactive | 59 | – |
| CC1=C(C(=O)Nc2ccccc2Cl)C(c2ccccc2O)NC(=S)N1 (centres undefined) | inactive | 49 | – |
| CNC(=O)C1=C(C)NC(=O)NC1C(=O)/C=C/c1ccccc1 (centres undefined) | inactive | 47 | – |
| CC1=C(C(=O)Nc2ccccc2Cl)C(c2ccc(Br)cc2)NC(=O)N1 (centres undefined) | inactive | 7 | – |
| CC1=C(C(=O)Nc2ccccc2Cl)C(C(=O)/C=C/c2ccccc2)NC(=S)N1 (centres undefined) | inactive | 71 | – |
| CC1=C(C(=O)Nc2ccccc2Cl)C(c2ccco2)NC(=O)N1 (centres undefined) | inactive | 69 | – |
| CNC(=O)C1=C(C)NC(=O)NC1c1ccco1 (centres undefined) | inactive | 61 | – |
| CNC(=O)C1=C(C)NC(=S)NC1c1ccco1 (centres undefined) | inactive | 57 | – |
| CC1=C(C(=O)Nc2ccccc2Cl)C(c2ccccc2)NC(=O)N1 (centres undefined) | inactive | 30 | – |
| CNC(=O)C1=C(C)NC(=S)NC1c1ccccc1O (centres undefined) | inactive | 45 | – |
| CNC(=O)C1=C(C)NC(=S)NC1c1ccc(O)c(OC)c1 (centres undefined) | inactive | 41 | – |
| CC1=C(C(=O)Nc2ccccc2Cl)C(c2cccc([N+](=O)[O-])c2)NC(=S)N1 (centres undefined) | inactive | 13 | – |
| CC1=C(C(=O)Nc2ccccc2Cl)C(c2ccccc2)NC(=S)N1 (centres undefined) | inactive | 25 | – |
| CC1=C(C(=O)Nc2ccccc2Cl)C(c2ccc(Br)cc2)NC(=S)N1 (centres undefined) | inactive | 18 | – |
